Measurements taken from paper PMC4782725 (The Journal of Organic Chemistry, 2016).

Legend:
[1] = system: A2058 (melanoma); assay: proliferative cell growth inhibition assay, A2058; format: cell-based; conditions: Homo sapiens, A2058, read-out: IC50(cell line) A2058
Summary of the method: (§1)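 Cell viability assays, run on proliferating tumour lines and on quiescent IMR-90 immortalized human fibroblasts, gave IC50 values. Cell preparation and sample handling were automated. The automation protocol changed between the earlier and the later test series.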

[2] = system: wide range of cancer cell lines; conditions: initially reported; cited from earlier work
[3] = system: HCT-116 (colon cancer); assay: cell viability assay, HCT-116; format: cell-based; conditions: Homo sapiens, HCT-116, read-out: IC50(HCT-116)
Summary of the method: as §1

[4] = system: HCT-116 (colon cancer); assay: proliferative cell growth inhibition assay, HCT-116; format: cell-based; conditions: Homo sapiens, HCT-116, read-out: IC50(cell line) HCT-116
Summary of the method: as §1

[5] = system: quiescent IMR-90 immortalized human fibroblasts; assay: IMR-90 cytotoxicity assay; format: cell-based; conditions: IMR-90, read-out: IC50(cell line) IMR-90
Summary of the method: as §1

[6] = system: H522-T1 (nonsmall cell lung cancer); assay: proliferative cell growth inhibition assay, H522-T1; format: cell-based; conditions: H522-T1, read-out: IC50(cell line) H522-T1
Summary of the method: as §1

C=C(C)CC(OC)[C@H](O)C(=O)N[C@@H](OC)[C@@H]1C[C@@H](O)C(C)(C)[C@@H](C[C@H](O)[C@@H](C)[C@H]2Cc3c(C)c(O)cc(O)c3C(=O)O2)O1 (single isomer, unassigned; (+)) [compound 1, (+)-irciniastatin A]
IC50 [1]: 0.4 nM | differential activities against cancer cell lines [2]: > 10000 fold | IC50 [3]: 0.2 nM | IC50 [4]: 4 nM | IC50 [5]: 27 nM | IC50 [6]: 1 nM
